ChEMBL document CHEMBL5357047, “The development of thymol-isatin hybrids as broad-spectrum antibacterial agents with potent anti-MRSA activity” (RSC Med Chem, 2024)
In brackets after ≈: the same amount, converted by molar mass.

Assays:
Assay type in all cases: functional
[1] = tested on: Staphylococcus aureus; experiment: Antibacterial activity against clinically isolated Methicillin-resistant Staphylococcus aureus assessed as inhibition of bacterial growth at 50 uM measured after 48 hrs by agar well diffusion method; details: read-out: IZ
[2] = tested on: Staphylococcus epidermidis; experiment: Antibacterial activity against Staphylococcus epidermidis MTCC 435 assessed as inhibition of bacterial growth at 50 uM measured after 48 hrs by agar well diffusion method; details: read-out: IZ
[3] = tested on: Escherichia coli; experiment: Antibacterial activity against clinically isolated Escherichia coli RBRJ013 assessed as inhibition of bacterial growth at 50 uM measured after 48 hrs by agar well diffusion method; details: read-out: IZ
[4] = tested on: Escherichia coli; experiment: Antibacterial activity against Escherichia coli MTCC 119 assessed as inhibition of bacterial growth at 50 uM measured after 48 hrs by agar well diffusion method; details: read-out: IZ
[5] = tested on: Staphylococcus aureus; experiment: Antibacterial activity against clinically isolated Staphylococcus aureus RBRJ010 assessed as inhibition of bacterial growth at 50 uM measured after 48 hrs by agar well diffusion method; details: read-out: IZ
[6] = tested on: Staphylococcus aureus; experiment: Bactericidal activity against clinically isolated Staphylococcus aureus RBRJ010 assessed as inhibition of bacterial growth measured after 48 hrs by agar plate method
Procedure, shortened: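 MBC: 10 μL from wells showing no INT colour change after broth microdilution subcultured on drug-free Mueller Hinton agar, 48 h at 37 °C aerobically; lowest concentration with no visible growth taken as MBC (μM). Triplicate.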

[7] = tested on: Enterococcus faecalis; experiment: Antibacterial activity against clinically isolated Enterococcus faecalis RBRJ015 assessed as inhibition of bacterial growth at 50 uM measured after 48 hrs by agar well diffusion method; details: read-out: IZ
[8] = tested on: Klebsiella pneumoniae; experiment: Antibacterial activity against clinically isolated Klebsiella pneumoniae RBRJ019 assessed as inhibition of bacterial growth at 50 uM measured after 48 hrs by agar well diffusion method; details: read-out: IZ
[9] = tested on: Pseudomonas aeruginosa; experiment: Antibacterial activity against Pseudomonas aeruginosa MTCC 424 assessed as inhibition of bacterial growth at 50 uM measured after 48 hrs by agar well diffusion method; details: read-out: IZ
[10] = tested on: Klebsiella pneumoniae; experiment: Antibacterial activity against clinically isolated Klebsiella pneumoniae RBRJ024 assessed as inhibition of bacterial growth at 50 uM measured after 48 hrs by agar well diffusion method; details: read-out: IZ
[11] = tested on: Escherichia coli; experiment: Antibacterial activity against clinically isolated Escherichia coli RBRJ005 assessed as inhibition of bacterial growth at 50 uM measured after 48 hrs by agar well diffusion method; details: read-out: IZ
[12] = tested on: Staphylococcus aureus; experiment: Antibacterial activity against Methicillin-resistant Staphylococcus aureus ATCC 33591 assessed as inhibition of bacterial growth at 50 uM measured after 48 hrs by agar well diffusion method; details: read-out: IZ
Procedure, shortened: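 Agar well diffusion on Mueller Hinton agar seeded with bacteria at 0.5 McFarland. […] Incubated 48 h at 37 °C aerobically; zone of inhibition diameter (mm) measured. Triplicate.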

[13] = tested on: Enterococcus faecalis; experiment: Antibacterial activity against Enterococcus faecalis MTCC 439 assessed as inhibition of bacterial growth at 50 uM measured after 48 hrs by agar well diffusion method; details: read-out: IZ
[14] = tested on: Enterobacter cloacae; experiment: Antibacterial activity against clinically isolated Enterobacter cloacae RBRJ017 assessed as inhibition of bacterial growth at 50 uM measured after 48 hrs by agar well diffusion method; details: read-out: IZ
[15] = tested on: Staphylococcus aureus; experiment: Antibacterial activity against clinically isolated Staphylococcus aureus RBRJ010 assessed as inhibition of bacterial growth measured after 48 hrs by broth microdilution method
[16] = tested on: Staphylococcus aureus; experiment: Antibacterial activity against Staphylococcus aureus MTCC 740 assessed as inhibition of bacterial growth at 50 uM measured after 48 hrs by agar well diffusion method; details: read-out: IZ
[17] = tested on: Klebsiella pneumoniae; experiment: Antibacterial activity against Klebsiella pneumoniae MTCC 109 assessed as inhibition of bacterial growth at 50 uM measured after 48 hrs by agar well diffusion method; details: read-out: IZ
[18] = tested on: Acinetobacter baumannii; experiment: Antibacterial activity against clinically isolated Acinetobacter baumannii RBRJ027 assessed as inhibition of bacterial growth at 50 uM measured after 48 hrs by agar well diffusion method; details: read-out: IZ
[19] = tested on: Staphylococcus aureus; experiment: Antibacterial activity against Staphylococcus aureus MTCC 740 assessed as inhibition of bacterial growth measured after 48 hrs by broth microdilution method
[20] = tested on: Staphylococcus aureus; experiment: Bactericidal activity against Staphylococcus aureus MTCC 740 assessed as inhibition of bacterial growth measured after 48 hrs by agar plate method
Procedure, shortened: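 MBC: aliquots from microdilution wells without colour change subcultured on drug-free Mueller Hinton agar, 48 h at 37 °C aerobically. MBC is the lowest concentration with no visible growth. Triplicate.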

SMILES	zone of inhibition at 50 µM [1] [mm]	zone of inhibition at 50 µM [2] [mm]	zone of inhibition at 50 µM [3] [mm]	zone of inhibition at 50 µM [4] [mm]	zone of inhibition at 50 µM [5] [mm]	MBC [6] [µM]	zone of inhibition at 50 µM [7] [mm]	zone of inhibition at 50 µM [8] [mm]	zone of inhibition at 50 µM [9] [mm]	zone of inhibition at 50 µM [10] [mm]	zone of inhibition at 50 µM [11] [mm]	zone of inhibition at 50 µM [12] [mm]	zone of inhibition at 50 µM [13] [mm]	zone of inhibition at 50 µM [14] [mm]	MIC [15] [µM]	zone of inhibition at 50 µM [16] [mm]	zone of inhibition at 50 µM [17] [mm]	zone of inhibition at 50 µM [18] [mm]	MIC [19] [µM]	MBC [20] [µM]
COc1ccc2c(c1)C(=O)C(=O)N2CCn1cc(COc2cc(C)ccc2C(C)C)nn1	15.3	16.4	11.1	16.2	20.3	125 (≈ 54.3 µg/mL)	11.3	14.6	11.5	14.9	11.5	15.5	15.5	13.2	62.5 (≈ 27.2 µg/mL)	16.2	15.3	11.4		
Cc1ccc(C(C)C)c(OCc2cn(CCCCN3C(=O)C(=O)c4cc(F)ccc43)nn2)c1	16.2	15.1	11.1	11.2	12.2		14.6	13.2	12.2	11.3	12.2	16.4	10	12.5		19.2	14.4	11.8		
Cc1ccc(C(C)C)c(OCc2cn(CCCCN3C(=O)C(=O)c4ccccc43)nn2)c1	19.6	16.2	11.5	16.5	16.2		17.6	14.4	13.7	15.6	13.6	19	13.2	12.6		22.1	15.2	11.2	15.6 (≈ 6.75 µg/mL)	31.2 (≈ 13.5 µg/mL)
COc1ccc2c(c1)C(=O)C(=O)N2CCCCn1cc(COc2cc(C)ccc2C(C)C)nn1	15.2	12.6	11.3	14.4	13.2		13.2	12.2	11.3	11.3	14.2	13.2	11.2	10.9		19	14.7	10.2		
Cc1ccc(C(C)C)c(OCc2cn(CCCCN3C(=O)C(=O)c4cc(Br)ccc43)nn2)c1	13.5	14.2	11	11.1	11.2		13.8	11.4	11.3	10.9	11.8	13.1	10.3	11.1		18.1	13.5	10.7		
Cc1ccc(C(C)C)c(OCc2cn(CCN3C(=O)C(=O)c4cc(Br)ccc43)nn2)c1	14.2	15.3	13.2	12.5	16.4		12.4	11.2	14	12.3	12.5	13.3	13.6	13.3		16.2	13.2	12.5		
